Calls of active or inactive are those of the source. The calls are words filed in the database; no cut-off is given here.
Columns and labels:
Mus musculus [1] = test: Anticonvulsant activity in albino CF1 mouse assessed as protection against maximal electroshock-induced seizures at 100 mg/kg, ip after 4 hrs; format: functional, organism-based; design: dose 100 mg/kg
Method in brief: (§1)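 Mice dosed ip at 30, 100 or 300 mg/kg, then tested 0.5 h and 4 h after administration in the MES or scMet test. Protection was recorded as animals protected over animals tested. Neurotoxicity was recorded as motor impairment or sedation, as animals affected over animals tested.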

Mus musculus [2] = test: Neurotoxicity in albino CF1 mouse assessed as minimal motor impairment at 30 mg/kg, ip after 4 hrs by rotarod test; format: toxicity, organism-based; design: dose 30 mg/kg, route intraperitoneal; details: in vivo; method in brief: as §1
Rattus norvegicus [3] = test: Neurotoxicity in pilocarpine-induced status epilepticus Sprague-Dawley albino rat model assessed as minimal motor impairment at 100 mg/kg, ip after 2 hrs by rotarod test; format: toxicity, organism-based; design: dose 100 mg/kg, route intraperitoneal; details: in vivo
Rattus norvegicus [4] = test: Neurotoxicity in pilocarpine-induced status epilepticus Sprague-Dawley albino rat model assessed as minimal motor impairment at 100 mg/kg, ip after 1 hr by rotarod test; format: toxicity, organism-based; design: dose 100 mg/kg, route intraperitoneal; details: in vivo
Mus musculus [5] = test: Anticonvulsant activity in albino CF1 mouse assessed as protection against subcutaneous metrazol-induced seizures at 300 mg/kg, ip after 0.5 hrs; format: functional, organism-based; design: dose 300 mg/kg; method in brief: as §1
Mus musculus [6] = test: Neurotoxicity in albino CF1 mouse assessed as minimal motor impairment at 100 mg/kg, ip after 0.5 hrs by rotarod test; format: toxicity, organism-based; design: dose 100 mg/kg, route intraperitoneal; details: in vivo; method in brief: as §1
Mus musculus [7] = test: Anticonvulsant activity in albino CF1 mouse assessed as protection against subcutaneous metrazol-induced seizures at 100 mg/kg, ip after 4 hrs; format: functional, organism-based; design: dose 100 mg/kg; method in brief: as §1
Mus musculus [8] = test: Anticonvulsant activity in albino CF1 mouse assessed as protection against subcutaneous metrazol-induced seizures at 100 mg/kg, ip after 0.5 hrs; format: functional, organism-based; design: dose 100 mg/kg; method in brief: as §1
Rattus norvegicus [9] = test: Neurotoxicity in pilocarpine-induced status epilepticus Sprague-Dawley albino rat model assessed as minimal motor impairment at 100 mg/kg, ip after 0.5 hrs by rotarod test; format: toxicity, organism-based; design: dose 100 mg/kg, route intraperitoneal; details: in vivo
Rattus norvegicus [10] = test: Anticonvulsant activity in Sprague-Dawley albino rat assessed as protection against pilocarpine-induced status epilepticus at 200 mg/kg, ip; format: functional, organism-based; design: dose 200 mg/kg
Method in brief: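 Pilocarpine status epilepticus model in rats. Number and severity of convulsive seizures were observed behaviourally.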

Rattus norvegicus [11] = test: Neurotoxicity in pilocarpine-induced status epilepticus Sprague-Dawley albino rat model assessed as minimal motor impairment at 100 mg/kg, ip after 0.25 hr by rotarod test; format: toxicity, organism-based; design: dose 100 mg/kg, route intraperitoneal; details: in vivo
Rattus norvegicus [12] = test: Neurotoxicity in pilocarpine-induced status epilepticus Sprague-Dawley albino rat model assessed as minimal motor impairment at 300 mg/kg, ip after 0.5 hrs by rotarod test; format: toxicity, organism-based; design: dose 300 mg/kg, route intraperitoneal; details: in vivo
Method in brief: (§2)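 Rat pilocarpine status epilepticus model: test carbamate given at 0 or 30 min after the first observed Racine stage 3 motor seizure, which marks SE onset. Neurotoxicity was scored within the same model.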

Mus musculus [13] = test: Anticonvulsant activity in albino CF1 mouse assessed as protection against maximal electroshock-induced seizures at 30 mg/kg, ip after 0.5 hrs; format: functional, organism-based; design: dose 30 mg/kg; method in brief: as §1
Mus musculus [14] = test: Neurotoxicity in albino CF1 mouse assessed as minimal motor impairment at 30 mg/kg, ip after 0.5 hrs by rotarod test; format: toxicity, organism-based; design: dose 30 mg/kg, route intraperitoneal; details: in vivo; method in brief: as §1
Mus musculus [15] = test: Neurotoxicity in albino CF1 mouse assessed as minimal motor impairment at 300 mg/kg, ip after 0.5 hrs by rotarod test; format: toxicity, organism-based; design: dose 300 mg/kg, route intraperitoneal; details: in vivo; method in brief: as §1
Mus musculus [16] = test: Anticonvulsant activity in albino CF1 mouse assessed as protection against maximal electroshock-induced seizures at 30 mg/kg, ip after 4 hrs; format: functional, organism-based; design: dose 30 mg/kg; method in brief: as §1
Rattus norvegicus [17] = test: Neurotoxicity in pilocarpine-induced status epilepticus Sprague-Dawley albino rat model assessed as minimal motor impairment at 300 mg/kg, ip after 2 hrs by rotarod test; format: toxicity, organism-based; design: dose 300 mg/kg, route intraperitoneal; details: in vivo; method in brief: as §2
Mus musculus [18] = test: Anticonvulsant activity in albino CF1 mouse assessed as protection against subcutaneous metrazol-induced seizures at 300 mg/kg, ip after 4 hrs; format: functional, organism-based; design: dose 300 mg/kg; method in brief: as §1
Rattus norvegicus [19] = test: Neurotoxicity in pilocarpine-induced status epilepticus Sprague-Dawley albino rat model assessed as minimal motor impairment at 300 mg/kg, ip after 0.25 hr by rotarod test; format: toxicity, organism-based; design: dose 300 mg/kg, route intraperitoneal; details: in vivo; method in brief: as §2
Mus musculus [20] = test: Anticonvulsant activity in albino CF1 mouse assessed as protection against subcutaneous metrazol-induced seizures at 30 mg/kg, ip after 0.5 hrs; format: functional, organism-based; design: dose 30 mg/kg; method in brief: as §1
Rattus norvegicus [21] = test: Neurotoxicity in pilocarpine-induced status epilepticus Sprague-Dawley albino rat model assessed as minimal motor impairment at 100 mg/kg, ip after 4 hrs by rotarod test; format: toxicity, organism-based; design: dose 100 mg/kg, route intraperitoneal; details: in vivo
Rattus norvegicus [22] = test: Neurotoxicity in pilocarpine-induced status epilepticus Sprague-Dawley albino rat model assessed as minimal motor impairment at 300 mg/kg, ip after 4 hrs by rotarod test; format: toxicity, organism-based; design: dose 300 mg/kg, route intraperitoneal; details: in vivo; method in brief: as §2
Mus musculus [23] = test: Neurotoxicity in albino CF1 mouse assessed as minimal motor impairment at 100 mg/kg, ip after 4 hrs by rotarod test; format: toxicity, organism-based; design: dose 100 mg/kg, route intraperitoneal; details: in vivo; method in brief: as §1
Mus musculus [24] = test: Anticonvulsant activity in albino CF1 mouse assessed as protection against subcutaneous metrazol-induced seizures at 30 mg/kg, ip after 4 hrs; format: functional, organism-based; design: dose 30 mg/kg; method in brief: as §1
Mus musculus [25] = test: Anticonvulsant activity in albino CF1 mouse assessed as protection against maximal electroshock-induced seizures at 300 mg/kg, ip after 0.5 hrs; format: functional, organism-based; design: dose 300 mg/kg; method in brief: as §1
Mus musculus [26] = test: Anticonvulsant activity in albino CF1 mouse assessed as protection against maximal electroshock-induced seizures at 300 mg/kg, ip after 4 hrs; format: functional, organism-based; design: dose 300 mg/kg; method in brief: as §1
Mus musculus [27] = test: Neurotoxicity in albino CF1 mouse assessed as minimal motor impairment at 300 mg/kg, ip after 4 hrs by rotarod test; format: toxicity, organism-based; design: dose 300 mg/kg, route intraperitoneal; details: in vivo; method in brief: as §1
Rattus norvegicus [28] = test: Neurotoxicity in Sprague-Dawley albino rat assessed as minimal motor impairment at 30 mg/kg, po by rotarod test; format: toxicity, organism-based; design: dose 30 mg/kg, route oral; details: in vivo
Method in brief: (§3)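 Rats dosed orally. Anti-MES protection was scored as animals protected over animals tested at each time after dosing. Neurotoxicity was scored as motor impairment or sedation, as animals affected over animals tested.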

Rattus norvegicus [29] = test: Anticonvulsant activity in Sprague-Dawley albino rat assessed as protection against maximal electroshock-induced seizures at 30 mg/kg, po after 2 hrs; format: functional, organism-based; design: dose 30 mg/kg; method in brief: as §3
Mus musculus [30] = test: Anticonvulsant activity in albino CF1 mouse assessed as protection against maximal electroshock-induced seizures at 100 mg/kg, ip after 0.5 hrs; format: functional, organism-based; design: dose 100 mg/kg; method in brief: as §1
Rattus norvegicus [31] = test: Anticonvulsant activity in Sprague-Dawley albino rat assessed as protection against maximal electroshock-induced seizures at 30 mg/kg, po after 30 mins; format: functional, organism-based; design: dose 30 mg/kg; method in brief: as §3
Rattus norvegicus [32] = test: Anticonvulsant activity in Sprague-Dawley albino rat assessed as protection against maximal electroshock-induced seizures at 30 mg/kg, po after 1 hr; format: functional, organism-based; design: dose 30 mg/kg; method in brief: as §3
Rattus norvegicus [33] = test: Neurotoxicity in pilocarpine-induced status epilepticus Sprague-Dawley albino rat model assessed as minimal motor impairment at 300 mg/kg, ip after 1 hr by rotarod test; format: toxicity, organism-based; design: dose 300 mg/kg, route intraperitoneal; details: in vivo; method in brief: as §2

Compound | Activity (Mus musculus [1]) | Activity (Mus musculus [2]) | Activity (Rattus norvegicus [3]) | Activity (Rattus norvegicus [4]) | Activity (Mus musculus [5]) | Activity (Mus musculus [6]) | Activity (Mus musculus [7]) | Activity (Mus musculus [8]) | Activity (Rattus norvegicus [9]) | Activity (Rattus norvegicus [10]) | Activity (Rattus norvegicus [11]) | Activity (Rattus norvegicus [12]) | Activity (Mus musculus [13]) | Activity (Mus musculus [14]) | Activity (Mus musculus [15]) | Activity (Mus musculus [16]) | Activity (Rattus norvegicus [17]) | Activity (Mus musculus [18]) | Activity (Rattus norvegicus [19]) | Activity (Mus musculus [20]) | other results
CC(C)C(C)COC(N)=O (racemic) | inactive | Non-toxic | Non-toxic | Non-toxic | Active | Non-toxic | inactive | inactive | Non-toxic | Active | Non-toxic | Toxic | inactive | Non-toxic | Toxic | inactive | Non-toxic | inactive | Toxic | inactive | Activity (Rattus norvegicus [21]): Non-toxic; Activity (Rattus norvegicus [22]): Non-toxic; Activity (Mus musculus [23]): Non-toxic; Activity (Mus musculus [24]): inactive; Activity (Mus musculus [25]): Active; Activity (Mus musculus [26]): inactive; Activity (Mus musculus [27]): Non-toxic
CC(C)(C)COC(N)=O | inactive | Non-toxic | Non-toxic | Non-toxic | inactive | Non-toxic | inactive | inactive | Non-toxic | Active | Non-toxic | Toxic | inactive | Non-toxic | Non-toxic | inactive | Toxic | inactive | Toxic | inactive | Activity (Rattus norvegicus [28]): Non-toxic; Activity (Rattus norvegicus [29]): inactive; Activity (Mus musculus [30]): inactive; Activity (Rattus norvegicus [31]): inactive; Activity (Rattus norvegicus [32]): inactive; Activity (Rattus norvegicus [33]): Toxic; Activity (Rattus norvegicus [21]): Non-toxic; Activity (Mus musculus [23]): Non-toxic; Activity (Mus musculus [24]): inactive; Activity (Mus musculus [25]): inactive; Activity (Mus musculus [26]): inactive; Activity (Mus musculus [27]): Non-toxic
